Consider 5 molecules from article PMC9237996 (Toxicological Sciences, 2022).

The target of data set [1] is bile salt export pump (BSEP) (Homo sapiens, UniProt O95342). The data set is described as follows: BSEP membrane vesicle taurocholate transport inhibition. Type of data set: biochemical. The procedure, abridged: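 ATP-dependent taurocholate uptake into membrane vesicles carrying human BSEP. Transport inhibition was measured across several taurocholate concentrations crossed with several test-compound concentrations. Data were fit with Michaelis-Menten kinetics to give the Ki and the inhibition type. These values were then used as inputs to DILIsym v6A.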
Sequence of bile salt export pump (BSEP) (O95342 whole entry): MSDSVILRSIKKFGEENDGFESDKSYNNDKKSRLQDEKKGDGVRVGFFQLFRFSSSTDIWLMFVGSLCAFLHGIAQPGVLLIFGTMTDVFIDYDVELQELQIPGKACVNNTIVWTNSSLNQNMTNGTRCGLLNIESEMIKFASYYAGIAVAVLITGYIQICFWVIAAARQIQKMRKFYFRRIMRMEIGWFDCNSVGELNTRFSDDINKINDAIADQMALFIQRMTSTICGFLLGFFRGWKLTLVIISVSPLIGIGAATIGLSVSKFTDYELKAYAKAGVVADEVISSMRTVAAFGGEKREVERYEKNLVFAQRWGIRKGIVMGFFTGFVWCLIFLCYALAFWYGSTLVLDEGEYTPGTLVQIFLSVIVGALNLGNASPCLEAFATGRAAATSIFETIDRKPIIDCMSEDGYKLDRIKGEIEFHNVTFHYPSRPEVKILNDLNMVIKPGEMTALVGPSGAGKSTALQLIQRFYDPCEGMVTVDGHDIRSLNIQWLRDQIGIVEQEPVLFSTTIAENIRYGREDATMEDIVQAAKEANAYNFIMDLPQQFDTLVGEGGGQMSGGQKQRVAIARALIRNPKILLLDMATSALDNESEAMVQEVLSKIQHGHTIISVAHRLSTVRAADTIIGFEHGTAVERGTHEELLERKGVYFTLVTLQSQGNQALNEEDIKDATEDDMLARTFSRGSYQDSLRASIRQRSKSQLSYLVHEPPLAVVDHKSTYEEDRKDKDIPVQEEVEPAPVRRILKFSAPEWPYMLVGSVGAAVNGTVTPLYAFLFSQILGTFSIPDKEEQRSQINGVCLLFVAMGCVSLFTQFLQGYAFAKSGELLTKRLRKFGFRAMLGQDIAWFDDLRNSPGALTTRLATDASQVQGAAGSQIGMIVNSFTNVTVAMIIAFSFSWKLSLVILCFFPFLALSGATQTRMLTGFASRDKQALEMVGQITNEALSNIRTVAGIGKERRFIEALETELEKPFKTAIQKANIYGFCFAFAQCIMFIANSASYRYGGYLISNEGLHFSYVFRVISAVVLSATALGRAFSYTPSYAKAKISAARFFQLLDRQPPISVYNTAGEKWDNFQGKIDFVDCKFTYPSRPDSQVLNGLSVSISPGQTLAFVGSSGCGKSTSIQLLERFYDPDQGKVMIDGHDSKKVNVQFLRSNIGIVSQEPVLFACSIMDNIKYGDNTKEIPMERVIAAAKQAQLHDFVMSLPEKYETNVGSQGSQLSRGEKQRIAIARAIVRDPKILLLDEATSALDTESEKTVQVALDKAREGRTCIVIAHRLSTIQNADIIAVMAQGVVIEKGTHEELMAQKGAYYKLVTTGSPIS

Data set [2] has as its system HepG2 cells. The data set is described as follows: Seahorse oxygen consumption rate. Type of data set: cell-based. The note with it: DILIsym input parameter. The method, boiled down: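 Oxygen consumption rate was measured in HepG2 cells after 24 h incubation with the test compound. It was related to intracellular compound concentration, measured by LC/MS/MS on a parallel culture with lysate values corrected for lysate and cell volume. Three independent studies were run on HepG2 cells, each in triplicate. The data were translated into DILIsym v6A mitochondrial-dysfunction parameters (ETC inhibition, uncoupling).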

Data set [3] concerns HepG2 cells. The data set is described as follows: ROS formation by dihydroethidium. Format: cell-based. To be noted: for RNS/ROS production rate constant 1: DILIsym input parameter, oxidative stress. The procedure, abridged:
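HepG2 cells were exposed to a range of test-compound concentrations for 6 or 24 h, and ROS formation was read by dihydroethidium fluorescence. Three independent studies were run, each in triplicate. Intracellular compound level came from LC/MS/MS of cell lysate from a parallel culture, corrected for lysate and cell volume. DILIsym oxidative-stress parameters were fit by simulating the data under a steady-state in vitro dosing scheme.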

The conditions of data set [4]: 12 weeks, clinical data, cited from earlier work.

Structures are written as SMILES. Where two headings read alike, the source gives them in different places. Where only a bound is given, the exact number is not on record here.

With `Cc1cc(C[C@@H](NC(=O)N2CCC(c3cc4ccccc4[nH]c3=O)CC2)C(=O)N2CCN(C3CCN(C)CC3)CC2)cc2cn[nH]c12` [Zavegepant, zavegepant], in data set [1], the “BSEP inhibition alpha value” was 1.368 Dimensionless; the Ki (in general, the equilibrium dissociation constant of an inhibitor or competing ligand from its target) was greater than 340 µM; the “mode of inhibition for BSEP” value is given as “mixed”. In addition, in data set [2] (mitochondrial dysfunction), the “Coefficient for ETC Inhibition 3” value was 2 µM, the “Coefficient for ETC inhibition 1” value was found to be 1600 µM and the “Max inhibitory effect for ETC inhibition 3” value (“Max inhibitory effect” below) was determined as 1.5 Dimensionless. The “RNS/ROS production rate constant 1” value in data set [3] was “No ROS production”. For the same molecule, the “Oxidative stress / increase in ROS in vitro” value in data set [3] (qualitative, DHE staining, HepG2, 24-h incubation) is listed as “did not cause an increase in ROS”.

On to `C[C@@H]1[C@H](c2c(F)ccc(F)c2F)C[C@H](NC(=O)c2cnc3c(c2)C[C@@]2(C3)C(=O)Nc3ncccc32)C(=O)N1CC(F)(F)F` [Atogepant, atogepant], for which, in data set [1], the “BSEP inhibition alpha value” is recorded as 0.64 Dimensionless and the inhibitory constant (Ki) stood at 144 µM. For the same molecule, in data set [2] (mitochondrial dysfunction), the “Coefficient for ETC Inhibition 3” value was 0.1 µM, the “Coefficient for ETC inhibition 1” value was 38 170 µM, the “Max inhibitory effect” value came out at 0.2 Dimensionless and the “Uncoupler 1 effect Hill” value is “No effect”. Moreover, in data set [2] (mitochondrial dysfunction), the “Uncoupler 1 effect Km” value was “No effect” and the “Uncoupler 1 effect Vmax” value was “No effect”. Also, the “RNS/ROS production rate constant 1” value in data set [3] turned out to be 0.0947 M⁻¹ s⁻¹.

Regarding `C[C@@H]1[C@H](c2ccccc2)C[C@H](NC(=O)c2cnc3c(c2)C[C@@]2(C3)C(=O)Nc3ncccc32)C(=O)N1CC(F)(F)F` [Ubrogepant, ubrogepant], in data set [1], the “BSEP inhibition alpha value” was “No inhibition” and the “mode of inhibition for BSEP” value is “mixed”. For the same molecule, in data set [2] (mitochondrial dysfunction), the “Max inhibitory effect” value is recorded as 0.4 Dimensionless, the “Uncoupler 1 effect Hill” value was 4.3 Dimensionless and the “Uncoupler 1 effect Vmax” value came to 22.5 Dimensionless. Moreover, in data set [3], the “RNS/ROS production rate constant 1” value worked out at 0.0458 M⁻¹ s⁻¹.

In the case of `O=C(N[C@@H]1CC[C@@H](c2cccc(F)c2F)CN(CC(F)(F)F)C1=O)N1CCC(n2c(=O)[nH]c3ncccc32)CC1` [Telcagepant, telcagepant], the inhibition constant (Ki) in data set [1] is 19 µM. The “mode of inhibition for BSEP” value in data set [1] is “mixed”. Besides, the “BSEP inhibition alpha value” in data set [1] (Telcagepant—High parameter set) and in data set [1] (Telcagepant—Low parameter set) was 4.32 Dimensionless in each case. Further, the “Observed ALT > 3X ULN in Clinic” value in data set [4] (140 mg BID) was 1.9% (5/263); in data set [4] (280 mg BID), 3.2% (8/265). Further, the “Uncoupler 1 effect Hill” value in data set [2] (Telcagepant—High parameter set) and in data set [2] (Telcagepant—Low parameter set) was “No effect” throughout. For the same molecule, the “Uncoupler 1 effect Km” value in data set [2] (Telcagepant—High parameter set) and in data set [2] (Telcagepant—Low parameter set) was “No effect” in each case. Besides, the “Uncoupler 1 effect Vmax” value in data set [2] (Telcagepant—High parameter set) and in data set [2] (Telcagepant—Low parameter set) was “No effect” each time. The “RNS/ROS production rate constant 1” value in data set [3] (Telcagepant—High parameter set) and in data set [3] (Telcagepant—Low parameter set) was 0.0972 M⁻¹ s⁻¹ throughout.

Take `N[C@@H]1c2cccnc2[C@H](OC(=O)N2CCC(n3c(=O)[nH]c4ncccc43)CC2)CC[C@H]1c1cccc(F)c1F` [Rimegepant, rimegepant]: in data set [1], the “BSEP inhibition alpha value” is listed as “Competitive”, the Ki came to 27.2 µM and the “mode of inhibition for BSEP” value is listed as “competitive”. Further, in data set [2] (mitochondrial dysfunction), the “Coefficient for ETC Inhibition 3” value came to 1.89 µM, the “Coefficient for ETC inhibition 1” value stood at 3470 µM, the “Max inhibitory effect” value worked out at 0.45 Dimensionless and the “Uncoupler 1 effect Hill” value was “No effect”. Moreover, in data set [2] (mitochondrial dysfunction), the “Uncoupler 1 effect Km” value is recorded as “No effect” and the “Uncoupler 1 effect Vmax” value is listed as “No effect”. The “RNS/ROS production rate constant 1” value in data set [3] came to 0.0972 M⁻¹ s⁻¹.
